Laboratory results as given in ChEMBL document CHEMBL1914368, “Imidazo[1,5-a]quinoxalines as irreversible BTK inhibitors for the treatment of rheumatoid arthritis” (Bioorg Med Chem Lett, 2011).

Legend:
[1] = target: Serine/threonine-protein kinase Nek2 (Homo sapiens) (UniProt P51955); test: Inhibition of NEK2 relative to control; settings: concentration not given here
[2] = target: Cytoplasmic tyrosine-protein kinase BMX (Homo sapiens) (UniProt P51813); test: Inhibition of BMX relative to control; settings: concentration not given here
[3] = target: Serine/threonine-protein kinase mTOR (Homo sapiens) (UniProt P42345); test: Inhibition of FRAP1 relative to control; settings: concentration not given here
[4] = target: Tyrosine-protein kinase Tec (Homo sapiens) (UniProt P42680); test: Inhibition of TEC relative to control; settings: concentration not given here
[5] = target: Serine/threonine-protein kinase TBK1 (Homo sapiens) (UniProt Q9UHD2); test: Inhibition of TBK1 relative to control; settings: concentration not given here
[6] = target: T1, Tyrosine-protein kinase BTK (Homo sapiens, UniProt Q06187); test: Inhibition of BTK autophosphorylation at PY223 in human Ramos B cells after 20 mins by Western blot analysis; assay type: cell-based
T1 sequence (Q06187 whole entry): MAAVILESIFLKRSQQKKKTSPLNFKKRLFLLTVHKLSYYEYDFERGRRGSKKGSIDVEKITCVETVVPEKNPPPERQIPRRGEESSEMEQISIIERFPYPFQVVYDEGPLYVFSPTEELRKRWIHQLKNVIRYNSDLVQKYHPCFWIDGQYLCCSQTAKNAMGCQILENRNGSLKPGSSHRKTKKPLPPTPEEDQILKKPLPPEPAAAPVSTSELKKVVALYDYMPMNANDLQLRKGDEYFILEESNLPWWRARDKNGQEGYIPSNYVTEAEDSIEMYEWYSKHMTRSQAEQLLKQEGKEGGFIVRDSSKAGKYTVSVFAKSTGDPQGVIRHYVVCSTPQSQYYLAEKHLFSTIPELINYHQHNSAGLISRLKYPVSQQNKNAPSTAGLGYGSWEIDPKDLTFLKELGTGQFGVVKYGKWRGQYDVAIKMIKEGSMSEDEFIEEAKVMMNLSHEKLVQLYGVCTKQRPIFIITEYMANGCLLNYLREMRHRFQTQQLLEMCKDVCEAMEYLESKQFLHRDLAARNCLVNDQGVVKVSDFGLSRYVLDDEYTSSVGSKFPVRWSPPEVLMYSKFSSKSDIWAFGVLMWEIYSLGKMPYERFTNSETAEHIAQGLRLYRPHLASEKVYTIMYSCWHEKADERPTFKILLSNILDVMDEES

[7] = target: Mitogen-activated protein kinase 10 (Homo sapiens) (UniProt P53779); test: Inhibition of JNK3 relative to control; settings: concentration not given here
Mitogen-activated protein kinase 10 (Homo sapiens), sequence (P53779 whole entry): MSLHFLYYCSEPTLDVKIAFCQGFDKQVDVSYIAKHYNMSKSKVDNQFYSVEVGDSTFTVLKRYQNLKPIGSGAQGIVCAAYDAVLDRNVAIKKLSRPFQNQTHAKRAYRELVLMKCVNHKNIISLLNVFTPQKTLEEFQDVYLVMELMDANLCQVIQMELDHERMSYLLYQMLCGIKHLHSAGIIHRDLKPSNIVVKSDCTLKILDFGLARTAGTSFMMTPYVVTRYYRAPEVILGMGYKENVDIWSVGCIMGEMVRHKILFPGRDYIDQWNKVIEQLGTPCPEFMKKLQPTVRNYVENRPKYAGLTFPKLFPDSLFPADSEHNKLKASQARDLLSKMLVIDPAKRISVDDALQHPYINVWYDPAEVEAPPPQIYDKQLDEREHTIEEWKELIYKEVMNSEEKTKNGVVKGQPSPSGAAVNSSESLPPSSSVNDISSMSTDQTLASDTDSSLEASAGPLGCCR

[8] = target: Vascular endothelial growth factor receptor 3 (Homo sapiens) (UniProt P35916); test: Inhibition of FLT4 relative to control; settings: concentration not given here
Mus musculus = test: Antiarthritic activity in C57BL/6 mouse assessed as inhibition of T-independent type 2 antigen-induced NP-specific IgM antibody titer production administered qd for 7 days by ELISA; assay type: functional, organism-based; settings: C57BL6
Summary of the method: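 Female C57BL/6 mice, 8–10 weeks old, immunized ip with NP(109)-Ficoll (TI-2 antigen). Compound or vehicle given po daily for 7 days, starting 1 day before immunization. Serum was collected 6 days after immunization, and NP-specific IgM and IgG3 titers were measured by ELISA.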

[9] = target: Receptor-type tyrosine-protein kinase FLT3 (Homo sapiens) (UniProt P36888); test: Inhibition of FLT3 relative to control; settings: concentration not given here
[10] = target: Focal adhesion kinase 1 (Homo sapiens) (UniProt Q05397); test: Inhibition of PTK2 relative to control; settings: concentration not given here
[11] = target: Glycogen synthase kinase-3 beta (Homo sapiens) (UniProt P49841); test: Inhibition of GSK3B relative to control; settings: concentration not given here
[12] = target: T1, Tyrosine-protein kinase BTK; test: Inhibition of BTK relative to control
[13] = target: Mitogen-activated protein kinase 9 (Homo sapiens) (UniProt P45984); test: Inhibition of JNK2 relative to control; settings: concentration not given here
Mitogen-activated protein kinase 9 (Homo sapiens), sequence (P45984 whole entry, looked up): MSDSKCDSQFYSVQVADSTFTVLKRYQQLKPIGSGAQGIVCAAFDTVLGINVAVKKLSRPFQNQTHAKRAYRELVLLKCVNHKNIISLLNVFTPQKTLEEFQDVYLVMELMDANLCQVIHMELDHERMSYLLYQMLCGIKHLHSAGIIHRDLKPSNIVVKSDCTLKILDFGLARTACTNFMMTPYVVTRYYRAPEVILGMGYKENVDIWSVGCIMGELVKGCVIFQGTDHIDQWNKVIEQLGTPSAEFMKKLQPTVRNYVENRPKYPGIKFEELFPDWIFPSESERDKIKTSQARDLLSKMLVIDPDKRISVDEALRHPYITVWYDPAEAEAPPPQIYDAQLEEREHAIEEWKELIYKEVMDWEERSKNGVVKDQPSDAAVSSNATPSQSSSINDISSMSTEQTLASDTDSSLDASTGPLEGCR

[14] = system: Hepatocyte growth factor receptor (Homo sapiens), P08581 [M1250T]; test: Inhibition of MET M1250T mutant relative to control; settings: concentration not given here
Hepatocyte growth factor receptor (Homo sapiens), P08581 [M1250T], sequence (P08581 whole entry M1250T): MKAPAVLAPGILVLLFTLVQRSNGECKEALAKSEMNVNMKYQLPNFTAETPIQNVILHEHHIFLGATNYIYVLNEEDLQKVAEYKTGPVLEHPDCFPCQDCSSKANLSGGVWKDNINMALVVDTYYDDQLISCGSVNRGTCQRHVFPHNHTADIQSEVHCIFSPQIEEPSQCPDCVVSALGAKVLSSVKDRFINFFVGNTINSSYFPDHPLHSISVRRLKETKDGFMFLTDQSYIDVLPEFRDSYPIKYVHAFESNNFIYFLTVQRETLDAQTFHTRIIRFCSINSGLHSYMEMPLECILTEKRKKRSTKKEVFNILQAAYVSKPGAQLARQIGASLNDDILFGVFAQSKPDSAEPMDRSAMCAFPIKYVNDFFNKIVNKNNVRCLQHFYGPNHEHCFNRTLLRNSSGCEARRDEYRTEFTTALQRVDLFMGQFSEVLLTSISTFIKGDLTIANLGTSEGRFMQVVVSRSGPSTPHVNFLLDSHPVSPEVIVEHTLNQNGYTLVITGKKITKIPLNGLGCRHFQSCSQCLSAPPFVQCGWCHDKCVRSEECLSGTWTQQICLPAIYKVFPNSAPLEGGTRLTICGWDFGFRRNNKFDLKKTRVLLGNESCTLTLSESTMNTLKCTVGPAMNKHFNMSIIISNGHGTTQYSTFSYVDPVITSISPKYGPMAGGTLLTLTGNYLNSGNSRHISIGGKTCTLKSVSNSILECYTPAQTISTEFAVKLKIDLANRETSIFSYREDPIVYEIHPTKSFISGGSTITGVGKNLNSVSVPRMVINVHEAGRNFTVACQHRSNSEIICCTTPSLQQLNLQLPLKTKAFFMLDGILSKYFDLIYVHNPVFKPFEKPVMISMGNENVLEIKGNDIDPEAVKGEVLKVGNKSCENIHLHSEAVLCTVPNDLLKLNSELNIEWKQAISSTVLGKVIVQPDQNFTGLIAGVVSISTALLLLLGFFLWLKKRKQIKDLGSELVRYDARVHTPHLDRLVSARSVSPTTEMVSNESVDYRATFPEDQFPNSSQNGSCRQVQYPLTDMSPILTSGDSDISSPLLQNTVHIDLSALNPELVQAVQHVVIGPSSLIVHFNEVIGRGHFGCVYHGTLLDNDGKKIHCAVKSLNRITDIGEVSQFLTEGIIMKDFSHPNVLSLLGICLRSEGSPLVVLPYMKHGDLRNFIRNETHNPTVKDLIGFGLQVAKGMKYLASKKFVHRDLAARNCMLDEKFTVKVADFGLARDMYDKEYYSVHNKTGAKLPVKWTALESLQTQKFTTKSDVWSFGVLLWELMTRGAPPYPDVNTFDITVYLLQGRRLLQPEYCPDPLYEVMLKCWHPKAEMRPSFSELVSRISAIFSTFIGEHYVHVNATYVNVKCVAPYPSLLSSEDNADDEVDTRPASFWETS

[15] = target: Serine/threonine-protein kinase MARK1 (Homo sapiens) (UniProt Q9P0L2); test: Inhibition of MARK1 relative to control; settings: concentration not given here
Serine/threonine-protein kinase MARK1 (Homo sapiens), sequence (Q9P0L2 whole entry, looked up): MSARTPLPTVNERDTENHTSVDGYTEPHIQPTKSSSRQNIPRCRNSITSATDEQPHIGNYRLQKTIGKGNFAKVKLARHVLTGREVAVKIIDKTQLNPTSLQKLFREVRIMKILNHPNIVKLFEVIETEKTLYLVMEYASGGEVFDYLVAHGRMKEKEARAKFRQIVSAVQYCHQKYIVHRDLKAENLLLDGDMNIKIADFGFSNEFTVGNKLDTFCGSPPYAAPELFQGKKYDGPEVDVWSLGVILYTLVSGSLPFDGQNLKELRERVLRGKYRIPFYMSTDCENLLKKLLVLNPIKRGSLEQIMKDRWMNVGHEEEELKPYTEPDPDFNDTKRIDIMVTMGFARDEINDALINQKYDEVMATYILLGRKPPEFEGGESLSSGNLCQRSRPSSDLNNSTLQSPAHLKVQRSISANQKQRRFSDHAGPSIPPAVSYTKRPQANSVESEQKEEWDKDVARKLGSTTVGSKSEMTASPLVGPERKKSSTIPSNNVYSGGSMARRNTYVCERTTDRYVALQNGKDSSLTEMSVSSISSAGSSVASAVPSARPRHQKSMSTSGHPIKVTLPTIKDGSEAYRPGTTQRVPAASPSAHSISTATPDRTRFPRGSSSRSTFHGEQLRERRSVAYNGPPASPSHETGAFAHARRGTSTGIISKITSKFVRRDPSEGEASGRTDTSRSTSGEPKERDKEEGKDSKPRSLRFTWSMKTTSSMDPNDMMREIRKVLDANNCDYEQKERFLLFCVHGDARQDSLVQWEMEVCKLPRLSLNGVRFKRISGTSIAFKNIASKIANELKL

[16] = target: Serine/threonine-protein kinase PLK1 (Homo sapiens) (UniProt P53350); test: Inhibition of PLK1 relative to control; settings: concentration not given here
[17] = target: Tyrosine-protein kinase Lyn (Homo sapiens, UniProt P07948); test: Inhibition of LYN-A expressed in Sf9 cells after 60 mins by TR-FRET Assay
[18] = target: T2, Aryl hydrocarbon receptor (Mus musculus, UniProt P30561); test: Agonist activity at Ah receptor in genetically engineered mouse cells expressing firefly luciferase gene by CALUX transactivational assay; assay type: functional
T2 sequence (P30561 whole entry): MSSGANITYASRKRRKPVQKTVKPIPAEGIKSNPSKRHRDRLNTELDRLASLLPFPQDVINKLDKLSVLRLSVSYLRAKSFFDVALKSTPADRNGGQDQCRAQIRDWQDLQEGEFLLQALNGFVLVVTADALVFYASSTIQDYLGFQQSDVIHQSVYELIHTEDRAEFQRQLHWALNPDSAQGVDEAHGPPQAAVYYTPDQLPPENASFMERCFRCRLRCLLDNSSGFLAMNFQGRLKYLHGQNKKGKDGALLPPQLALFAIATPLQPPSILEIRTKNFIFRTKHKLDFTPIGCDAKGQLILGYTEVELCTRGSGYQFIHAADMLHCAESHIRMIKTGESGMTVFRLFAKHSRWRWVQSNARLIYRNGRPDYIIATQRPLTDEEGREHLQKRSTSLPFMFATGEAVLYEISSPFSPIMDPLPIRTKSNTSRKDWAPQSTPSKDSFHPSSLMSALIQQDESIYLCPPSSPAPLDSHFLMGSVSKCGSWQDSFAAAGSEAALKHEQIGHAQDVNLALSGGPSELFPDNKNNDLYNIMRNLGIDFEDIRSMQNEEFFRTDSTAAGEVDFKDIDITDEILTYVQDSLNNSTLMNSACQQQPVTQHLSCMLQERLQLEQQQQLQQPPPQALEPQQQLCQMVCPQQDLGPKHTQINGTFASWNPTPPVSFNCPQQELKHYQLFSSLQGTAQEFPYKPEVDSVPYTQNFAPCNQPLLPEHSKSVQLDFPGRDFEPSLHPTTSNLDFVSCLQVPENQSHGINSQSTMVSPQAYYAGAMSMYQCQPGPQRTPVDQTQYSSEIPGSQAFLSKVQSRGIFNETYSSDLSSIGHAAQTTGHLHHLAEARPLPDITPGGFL

[19] = target: Phosphatidylinositol 4-phosphate 3-kinase C2 domain-containing subunit alpha (Homo sapiens) (UniProt O00443); test: Inhibition of PI3K-C2 alpha relative to control; settings: concentration not given here
[20] = Cmax in mouse at 10 mg/kg, po; assay type: ADME, organism-based; parameters: dose 10 mg/kg, route oral; settings: in vivo
[21] = target: Vascular endothelial growth factor receptor 2 (Homo sapiens) (UniProt P35968); test: Inhibition of KDR relative to control; settings: concentration not given here
[22] = Inhibition of anti-IgM-stimulated human B cell proliferation assessed as [3H]thymidine incorporation preincubated for 30 mins measured after 3 days; assay type: functional, cell-based; settings: Homo sapiens, B-cell; read-out: IC50
[23] = target: Tyrosine-protein kinase ITK/TSK (Homo sapiens) (UniProt Q08881); test: Inhibition of ITK relative to control; settings: concentration not given here
[24] = target: Insulin receptor (Homo sapiens) (UniProt P06213); test: Inhibition of INSR relative to control; settings: concentration not given here
[25] = target: Proto-oncogene tyrosine-protein kinase Src (Homo sapiens, UniProt P12931); test: Inhibition of SRC relative to control; settings: concentration not given here
[26] = target: Proto-oncogene tyrosine-protein kinase receptor Ret (Homo sapiens) (UniProt P07949); test: Inhibition of RET relative to control; settings: concentration not given here
[27] = target: Phosphatidylinositol 4-phosphate 3-kinase C2 domain-containing subunit beta (Homo sapiens) (UniProt O00750); test: Inhibition of PI3K-C2 beta relative to control; settings: concentration not given here
[28] = target: Protein kinase C alpha type (Homo sapiens) (UniProt P17252); test: Inhibition of PRKCA relative to control; settings: concentration not given here
[29] = target: Serine/threonine-protein kinase Chk1 (Homo sapiens) (UniProt O14757); test: Inhibition of CHEK1 relative to control; settings: concentration not given here
Serine/threonine-protein kinase Chk1 (Homo sapiens), sequence (O14757 whole entry): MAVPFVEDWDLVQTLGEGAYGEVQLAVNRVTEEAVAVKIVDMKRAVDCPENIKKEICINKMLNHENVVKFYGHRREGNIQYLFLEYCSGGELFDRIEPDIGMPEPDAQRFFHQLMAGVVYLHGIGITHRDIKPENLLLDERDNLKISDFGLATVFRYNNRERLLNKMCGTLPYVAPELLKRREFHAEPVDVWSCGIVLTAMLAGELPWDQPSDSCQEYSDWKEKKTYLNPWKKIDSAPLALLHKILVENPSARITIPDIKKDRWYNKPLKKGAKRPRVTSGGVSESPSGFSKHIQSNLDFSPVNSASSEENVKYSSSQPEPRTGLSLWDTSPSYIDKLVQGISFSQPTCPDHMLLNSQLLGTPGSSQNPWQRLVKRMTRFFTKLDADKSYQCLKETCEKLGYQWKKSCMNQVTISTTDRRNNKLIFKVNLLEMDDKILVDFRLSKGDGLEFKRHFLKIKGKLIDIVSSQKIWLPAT

[30] = target: Interleukin-1 receptor-associated kinase 4 (Homo sapiens) (UniProt Q9NWZ3); test: Inhibition of IRAK4 relative to control; settings: concentration not given here
[31] = target: Tyrosine-protein kinase FRK (Homo sapiens, UniProt P42685); test: Inhibition of FRK relative to control
Tyrosine-protein kinase FRK, sequence (P42685 whole entry): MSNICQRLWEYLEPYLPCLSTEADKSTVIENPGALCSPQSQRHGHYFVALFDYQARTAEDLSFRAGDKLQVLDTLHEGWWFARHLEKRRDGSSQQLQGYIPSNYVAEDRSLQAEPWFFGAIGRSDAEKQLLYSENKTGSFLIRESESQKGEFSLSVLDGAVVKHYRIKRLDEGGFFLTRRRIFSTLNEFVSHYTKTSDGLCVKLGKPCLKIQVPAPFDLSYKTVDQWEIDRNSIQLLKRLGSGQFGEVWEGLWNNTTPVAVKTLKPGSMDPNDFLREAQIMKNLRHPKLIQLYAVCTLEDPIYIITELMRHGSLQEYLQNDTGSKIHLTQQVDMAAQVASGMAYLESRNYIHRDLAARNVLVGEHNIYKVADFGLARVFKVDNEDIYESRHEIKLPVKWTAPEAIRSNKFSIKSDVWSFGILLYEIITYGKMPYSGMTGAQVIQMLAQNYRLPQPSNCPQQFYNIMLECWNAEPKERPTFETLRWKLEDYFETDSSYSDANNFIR

[32] = target: Tyrosine-protein kinase SYK (Homo sapiens) (UniProt P43405); test: Inhibition of SYK relative to control; settings: concentration not given here

For `Cc1ccccc1Nc1nc2cc(F)c(N(C)C(=O)/C=C/CN(C)C)cc2n2cncc12`, the inhibition [1] was 10%, the inhibition [2] was 100% and the inhibition [3] was 0%. It also gave an inhibition [4] of 42%, an inhibition [5] of -5% and an IC50 [6] of 0.048 µM. The inhibition [7] was 0%, the inhibition [8] was 6% and the inhibition (Mus musculus) was “Dose-dependent effect”. For the same molecule, the inhibition [9] was -8%, the inhibition [10] was -2% and the inhibition [11] was 6%. It also gave an IC50 [12] of 0.00331 µM, an inhibition [13] of 18% and an inhibition [14] of 5%. For the same molecule, the inhibition [15] was 8%, the inhibition [16] was 4% and the IC50 [17] was 0.624 µM. It also gave an EC50 [18] of over 10 µM, an inhibition [19] of 0% and a Cmax [20] of 0.22 µg/mL. For the same molecule, the inhibition [21] was 7%, the IC50 [22] was 0.00341 µM and the inhibition [23] was 5%. For the same molecule, the inhibition [24] was -5%, the inhibition [25] was 43% and the inhibition [26] was 6%. For the same molecule, the inhibition [27] was 11%, the inhibition [28] was -6% and the inhibition [29] was 8%. The inhibition [30] was 10%, the IC50 [31] was 0.611 µM and the inhibition ([31]; concentration not given here) was 60%. It also gave an inhibition [32] of 0%.
